Data: publication PMC10756989 (Heliyon, 2023)

Columns and labels:
pancreatic α-amylase = target: T1, pancreatic α-amylase (Homo sapiens, UniProt P04746); assay: α-amylase enzyme inhibitory activity; type: biochemical; details: for percentage α-amylase inhibition: at 63 μg/mL, Fig. 5
T1 sequence (P04746 16-511): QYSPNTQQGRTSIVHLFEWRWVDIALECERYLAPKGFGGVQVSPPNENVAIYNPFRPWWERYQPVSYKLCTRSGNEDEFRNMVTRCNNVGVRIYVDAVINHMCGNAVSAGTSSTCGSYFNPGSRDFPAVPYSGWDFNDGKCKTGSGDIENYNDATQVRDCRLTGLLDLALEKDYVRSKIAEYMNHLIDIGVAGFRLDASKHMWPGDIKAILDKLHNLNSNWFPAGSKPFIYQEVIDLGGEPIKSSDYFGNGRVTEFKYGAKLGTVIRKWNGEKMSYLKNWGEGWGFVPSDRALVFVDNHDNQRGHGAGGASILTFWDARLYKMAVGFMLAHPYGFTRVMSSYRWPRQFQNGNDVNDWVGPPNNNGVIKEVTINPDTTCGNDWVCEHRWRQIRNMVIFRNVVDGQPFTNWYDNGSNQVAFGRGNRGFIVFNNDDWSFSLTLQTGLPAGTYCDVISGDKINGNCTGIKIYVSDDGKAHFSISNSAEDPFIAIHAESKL

Nitric oxide = details: for NO IC50: 10 mM sodium nitroprusside, pH 7.4 PBS, 25 °C, 546 nm; for NO scavenging activity: Fig. 12
Procedure, shortened: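 Test compound or Trolox reference at various concentrations, incubated 2 h with sodium nitroprusside in PBS. Griess reagent is added, with a further 5 min at 25 °C. Absorbance is read against a blank without test samples.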

[1] = DPPH radical mopping capacity; details: DPPH 300 μM in methanol, 30 min, 516 nm
Procedure, shortened: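 Test compound or Trolox reference (63–500 μg/mL) mixed with DPPH in methanol and kept in the dark at ambient temperature. Absorbance is read against a control without sample or Trolox.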

Ferric = details: for FRAP IC50: ferric reducing power, 63–500 μg/mL, 700 nm; for Fe^3+ reducing power: at 500 μg/mL, Fig. 14
Procedure, shortened: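 Potassium ferricyanide reduction: test compound or Trolox (63–500 μg/mL) with 200 mM phosphate buffer and 1 % K3Fe(CN)6, 50 °C, 25 min. Then TCA (0.1 g/mL) is added, the mix is diluted with water, and 0.1 % FeCl3 is added before reading. Reducing capacity is estimated from a gallic acid standard curve.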

yeast α-glucosidase = yeast α-glucosidase (Saccharomyces cerevisiae, UniProt P53341); assay: α-glucosidase enzyme inhibitory activity; type: biochemical; details: for α-glucosidase percentage inhibition: at 250 μg/mL
Sequence of yeast α-glucosidase (P53341 whole entry): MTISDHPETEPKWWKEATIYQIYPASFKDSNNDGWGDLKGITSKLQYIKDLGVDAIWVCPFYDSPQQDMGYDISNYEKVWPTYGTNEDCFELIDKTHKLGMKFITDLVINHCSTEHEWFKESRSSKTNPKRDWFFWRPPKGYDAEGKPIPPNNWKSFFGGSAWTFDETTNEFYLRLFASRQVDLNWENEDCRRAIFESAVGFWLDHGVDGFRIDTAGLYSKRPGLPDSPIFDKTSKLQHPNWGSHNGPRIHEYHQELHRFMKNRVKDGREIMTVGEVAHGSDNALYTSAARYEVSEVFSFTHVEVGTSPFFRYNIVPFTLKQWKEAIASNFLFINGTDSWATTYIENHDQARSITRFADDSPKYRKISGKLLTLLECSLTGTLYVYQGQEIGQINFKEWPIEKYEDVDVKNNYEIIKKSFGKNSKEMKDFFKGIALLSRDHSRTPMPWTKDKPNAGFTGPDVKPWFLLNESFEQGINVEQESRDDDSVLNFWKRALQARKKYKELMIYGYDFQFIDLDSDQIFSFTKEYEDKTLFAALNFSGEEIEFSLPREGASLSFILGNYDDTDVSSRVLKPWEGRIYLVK

| SMILES | percentage α-amylase inhibition (pancreatic α-amylase) | NO IC50 (Nitric oxide; listed as Acarbose (Standard)) | DPPH IC50 [1] | FRAP IC50 (Ferric) | IC50 (pancreatic α-amylase) | α-glucosidase percentage inhibition (yeast α-glucosidase; Fig. 6) | α-glucosidase inhibitory effect (yeast α-glucosidase; at 63–125 μg/mL, among the synthesised samples, Fig. 6) | NO IC50 (Nitric oxide) | NO scavenging activity (Nitric oxide; at 63–250 μg/mL, versus other compounds and Trolox) | Fe^3+ reducing power (Ferric) | IC50 (yeast α-glucosidase) | α-glucosidase inhibitory activity (yeast α-glucosidase; at 500 μg/mL, compared with L1 and acarbose, Fig. 6) | NO scavenging activity (Nitric oxide; at 500 μg/mL) |
| --- | --- | --- | --- | --- | --- | --- | --- | --- | --- | --- | --- | --- | --- |
| C[C@H]1O[C@H](O[C@H]2[C@H](O)[C@@H](O)[C@@H](O[C@H]3[C@H](O)[C@@H](O)C(O)O[C@@H]3CO)O[C@@H]2CO)[C@H](O)[C@@H](O)[C@@H]1N[C@H]1C=C(CO)[C@@H](O)[C@H](O)[C@H]1O (stereo partly shown) [Acarbose, reference compound] | indistinguishable | 109,59 μg/mL | 13,62 μg/mL | 292,51 μg/mL | – | – | – | – | – | – | – | – | – |
| Cc1cc(C)c(/N=C/c2ccc3ccccc3c2)c(C)c1 [Compound L1, (E)-N-mesityl-1-(naphthalen-2-yl)methanimine] | indistinguishable | – | 25,44 μg/mL | >500 µg/mL | 215 µM | did not exhibit statistically significant differences | significantly higher inhibitory effect | 70,91 μg/mL | significantly higher | slightly better abilities | – | – | – |
| Cc1cccc(C)c1/N=C/c1ccc2ccccc2c1 [Compound L2, (E)-N-(2,6-dimethylphenyl)-1-(naphthalen-2-yl)methanimine] | indistinguishable | – | 35,69 μg/mL | >500 µg/mL | > 1930 µM | did not exhibit statistically significant differences | – | 119,68 μg/mL | – | slightly better abilities | 568 µM | significantly greater activity | lower compared with the other test compounds and standard |
| CC(C)c1cccc(C(C)C)c1/N=C/c1ccc2ccccc2c1 [Compound L3, (E)-N-(2,6-diisopropylphenyl)-1-(naphthalen-2-yl)methanimine] | – | – | 67,81 μg/mL | >500 µg/mL | > 1580 µM | – | – | 91,21 μg/mL | – | – | 653 µM | – | – |
| Cc1c(C)c2c(c(C)c1O)CCC(C)(C(=O)O)O2 (stereo not shown) [Trolox, reference compound] | – | – | 13.62 µg/mL | 292.51 µg/mL | – | – | – | 109.59 µg/mL | – | – | – | – | – |
